Measured values published in ChEMBL document CHEMBL1177711, “Novel quinolizidinyl derivatives as antiarrhythmic agents: 2. Further investigation” (J Med Chem, 2010).
Calls of active or inactive are those of the source.

Assays:
[1] = system: Aorta; test: Vasorelaxant activity in potassium depolarized guinea pig aortic strip assessed as inhibition of calcium-induced contraction at 100 uM; type: functional; conditions: Cavia porcellus
[2] = Negative inotropic activity against potassium-induced contraction in guinea pig left atrium assessed as decrease in developed tension; type: functional, tissue-based; conditions: Cavia porcellus, Cardiac atrium
[3] = Negative chronotropic activity against potassium-induced contraction in guinea pig left atrium assessed as decrease atrial rate at 100 uM relative to control; type: functional, Cavia porcellus, Cardiac atrium; parameters: scale not given: the % may be the effect or the level left
[4] = Negative inotropic activity against potassium-induced contraction in guinea pig left atrium assessed as decrease in developed tension at 5 uM relative to control; type: functional, Cavia porcellus, Cardiac atrium; parameters: scale not given: the % may be the effect or the level left
[5] = Antiarrhythmic activity in sinusoidal alternating current-induced guinea pig left atrium assessed as increase in current strength at which extra beats occur measured every 30 mins; type: functional, tissue-based; conditions: Cavia porcellus, Cardiac atrium, 0.5 h
Outline: (§1)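 Isolated guinea pig left atria, electrically driven at 1 Hz, were exposed to sinusoidal alternating current to induce arrhythmia. The read-out was the rise in the ac-arrhythmia threshold over concentrations up to 100 μM.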

[6] = Antiarrhythmic activity in sinusoidal alternating current-induced guinea pig left atrium assessed as increase in current strength at which extra beats occur at 10 uM measured every 30 mins; type: functional, Cavia porcellus, Cardiac atrium; outline: as §1
[7] = Cardioprotective effect in Langendorff perfused guinea pig spontaneously beating […] assessed as duration of ventricular action potential at 10 uM (RVb = 140 to 161 +/- 2 to 8 ms); type: functional, Cavia porcellus, Cardiac ventricle
Outline: (§2)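 Whole guinea pig hearts were Langendorff-perfused and their ECG recorded at graded concentrations. Intervals read were PR (atrioventricular conduction time), QT (ventricular action potential duration) and QRS (intraventricular conduction time).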

[8] = Cardioprotective effect in Langendorff perfused guinea pig spontaneously beating […] assessed as duration of ventricular action potential at 1 uM (RVb = 140 to 161 +/- 2 to 8 ms); type: functional, Cavia porcellus, Cardiac ventricle; outline: as §2
[9] = Cardioprotective effect in Langendorff perfused guinea pig spontaneously beating […] assessed as atrioventicular conduction time at 1 uM (RVb = 50 to 55 +/- 1 to 4 ms); type: functional; conditions: Cavia porcellus; outline: as §2
[10] = Cardioprotective effect in Langendorff perfused guinea pig spontaneously beating […] assessed as duration of ventricular action potential at 0.1 uM (RVb = 140 to 161 +/- 2 to 8 ms); type: functional, Cavia porcellus, Cardiac ventricle; outline: as §2
[11] = Cardioprotective effect in Langendorff perfused guinea pig spontaneously beating […] assessed as duration of ventricular action potential at 0.01 uM (RVb = 140 to 161 +/- 2 to 8 ms); type: functional, Cavia porcellus, Cardiac ventricle; outline: as §2
[12] = Cardioprotective effect in Langendorff perfused guinea pig spontaneously beating […] assessed as duration of ventricular action potential at 0.001 uM (RVb = 140 to 161 +/- 2 to 8 ms); type: functional, Cavia porcellus, Cardiac ventricle; outline: as §2
[13] = Cardioprotective effect in Langendorff perfused guinea pig spontaneously beating […] assessed as intraventicular conduction time at 10 uM (RVb = 19 to 24 +/- 1 to 2 ms); type: functional; conditions: Cavia porcellus; outline: as §2
[14] = Cardioprotective effect in Langendorff perfused guinea pig spontaneously beating […] assessed as intraventicular conduction time at 1 uM (RVb = 19 to 24 +/- 1 to 2 ms); type: functional; conditions: Cavia porcellus; outline: as §2
[15] = Cardioprotective effect in Langendorff perfused guinea pig spontaneously beating […] assessed as intraventicular conduction time at 0.1 uM (RVb = 19 to 24 +/- 1 to 2 ms); type: functional; conditions: Cavia porcellus; outline: as §2
[16] = Cardioprotective effect in Langendorff perfused guinea pig spontaneously beating […] assessed as intraventicular conduction time at 0.01 uM (RVb = 19 to 24 +/- 1 to 2 ms); type: functional; conditions: Cavia porcellus; outline: as §2
[17] = Cardioprotective effect in Langendorff perfused guinea pig spontaneously beating […] assessed as intraventicular conduction time at 0.001 uM (RVb = 19 to 24 +/- 1 to 2 ms); type: functional; conditions: Cavia porcellus; outline: as §2
[18] = Cardioprotective effect in Langendorff perfused guinea pig spontaneously beating […] assessed as atrioventicular conduction time at 10 uM (RVb = 50 to 55 +/- 1 to 4 ms); type: functional; conditions: Cavia porcellus; outline: as §2
[19] = Cardioprotective effect in Langendorff perfused guinea pig spontaneously beating […] assessed as atrioventicular conduction time at 0.1 uM (RVb = 50 to 55 +/- 1 to 4 ms); type: functional; conditions: Cavia porcellus; outline: as §2
[20] = Cardioprotective effect in Langendorff perfused guinea pig spontaneously beating […] assessed as atrioventicular conduction time at 0.01 uM (RVb = 50 to 55 +/- 1 to 4 ms); type: functional; conditions: Cavia porcellus; outline: as §2
[21] = Cardioprotective effect in Langendorff perfused guinea pig spontaneously beating […] assessed as atrioventicular conduction time at 0.001 uM (RVb = 50 to 55 +/- 1 to 4 ms); type: functional; conditions: Cavia porcellus; outline: as §2
[22] = system: Heart; test: Cardioprotective effect in Langendorff perfused guinea pig spontaneously beating […] assessed as heart rat at 0.001 uM (RVb = 175 to 190 +/- 5 to 11 bpm); type: functional, Cavia porcellus
[23] = system: Heart; test: Cardioprotective effect in Langendorff perfused guinea pig spontaneously beating […] assessed as heart rat at 0.01 uM (RVb = 175 to 190 +/- 5 to 11 bpm); type: functional, Cavia porcellus
[24] = system: Heart; test: Cardioprotective effect in Langendorff perfused guinea pig spontaneously beating […] assessed as heart rat at 0.1 uM (RVb = 175 to 190 +/- 5 to 11 bpm); type: functional, Cavia porcellus
[25] = system: Heart; test: Cardioprotective effect in Langendorff perfused guinea pig spontaneously beating […] assessed as heart rat at 1 uM (RVb = 175 to 190 +/- 5 to 11 bpm); type: functional, Cavia porcellus
[26] = system: Heart; test: Cardioprotective effect in Langendorff perfused guinea pig spontaneously beating […] assessed as heart rat at 10 uM (RVb = 175 to 190 +/- 5 to 11 bpm); type: functional, Cavia porcellus
[27] = system: Aorta; test: Negative inotropic activity in potassium depolarized guinea pig aortic strip assessed as inhibition of calcium-induced contraction at 1 uM; type: functional, tissue-based; conditions: Cavia porcellus
[28] = organism: Cavia porcellus; test: Negative inotropic activity in guinea pig longitudinal smooth muscle assessed as inhibition of calcium-induced contraction at 1 uM; type: functional
[29] = Negative chronotropic activity against potassium-induced contraction in guinea pig left atrium assessed as decrease atrial rate at 0.5 uM relative to control; type: functional, Cavia porcellus, Cardiac atrium; parameters: scale not given: the % may be the effect or the level left
[30] = Negative chronotropic activity against potassium-induced contraction in guinea pig left atrium assessed as decrease atrial rate at 50 uM relative to control; type: functional, Cavia porcellus, Cardiac atrium; parameters: scale not given: the % may be the effect or the level left
[31] = Negative inotropic activity against potassium-induced contraction in guinea pig left atrium assessed as decrease in developed tension at 10 uM relative to control; type: functional, Cavia porcellus, Cardiac atrium; parameters: scale not given: the % may be the effect or the level left
[32] = Negative inotropic activity against potassium-induced contraction in guinea pig left atrium assessed as decrease in developed tension at 50 uM relative to control; type: functional, Cavia porcellus, Cardiac atrium; parameters: scale not given: the % may be the effect or the level left
[33] = Antiarrhythmic activity in sinusoidal alternating current-induced guinea pig left atrium assessed as increase in current strength at which extra beats occur at 50 uM measured every 30 mins; type: functional, Cavia porcellus, Cardiac atrium; outline: as §1
[34] = organism: Cavia porcellus; test: Agonist activity at muscarinic M2 receptor in guinea pig left atrium assessed as negative ionotropic activity in presence of 1 uM atropine; type: functional, tissue-based; conditions: Cardiac atrium
Outline: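 Isolated guinea-pig left atria electrically driven at 1 Hz; contractile force (inotropy) recorded. Potency values derived by probit analysis (Litchfield and Wilcoxon).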

[35] = Negative chronotropic activity against potassium-induced contraction in guinea pig left atrium assessed as decrease atrial rate; type: functional, tissue-based; conditions: Cavia porcellus, Cardiac atrium
[36] = Negative chronotropic activity against potassium-induced contraction in guinea pig left atrium assessed as decrease atrial rate at 10 uM relative to control; type: functional, Cavia porcellus, Cardiac atrium; parameters: scale not given: the % may be the effect or the level left
[37] = Negative inotropic activity against potassium-induced contraction in guinea pig left atrium assessed as decrease in developed tension at 0.1 uM relative to control; type: functional, Cavia porcellus, Cardiac atrium; parameters: scale not given: the % may be the effect or the level left

Structure (SMILES) | inhibition at 100 µM [1] [%] | EC50 [2] [nM] | EC50 [5] [nM] | Activity [6] [%] | Activity [7] [ms] | Activity [8] [ms] | AV conduction time [9] [ms] | Activity [10] [ms] | Activity [11] [ms] | Activity [12] [ms] | intraventricular conduction time [13] [ms] | intraventricular conduction time [14] [ms] | intraventricular conduction time [15] [ms] | intraventricular conduction time [16] [ms] | intraventricular conduction time [17] [ms] | AV conduction time [18] [ms] | AV conduction time [19] [ms] | AV conduction time [20] [ms] | AV conduction time [21] [ms] | Activity [22] [bpm] | further results
Cc1cccc(C)c1OC[C@@H]1CCCN2CCCC[C@H]12 | 26 |  |  |  |  |  |  |  |  |  |  |  |  |  |  |  |  |  |  |  | 
COc1cc(NC(C)=O)c(Cl)cc1C(=O)NC[C@@H]1CCCN2CCCC[C@H]12 | 4 | 18 | 240 | 84 | 155 | 152 | 56 | 150 | 141 | 139 | 22 | 22 | 21 | 20 | 20 | 56 | 53 | 54 | 52 | 172 | Activity [3]: 6%; Activity [4]: 93%; Activity [23]: 170 bpm; Activity [24]: 168 bpm; Activity [25]: 167 bpm; Activity [26]: 165 bpm; inhibition [27]: inactive; inhibition [28]: inactive
CC(=O)Nc1ccc(C(=O)NC[C@@H]2CCCN3CCCC[C@H]23)cc1 |  | 56 |  |  |  |  |  |  |  |  |  |  |  |  |  |  |  |  |  |  | Activity [29]: 14%
Cc1cc(C)c(NCC[C@@H]2CCCN3CCCC[C@H]23)c(C)c1 | 37 | 34 | 8150 | 63 |  |  |  |  |  |  |  |  |  |  |  |  |  |  |  |  | Activity [30]: 44%; Activity [31]: 89%
COc1cc(N)c(Cl)cc1C(=O)NC[C@@H]1CCCN2CCCC[C@H]12 | 6 | 350 | 6730 |  |  |  |  |  |  |  |  |  |  |  |  |  |  |  |  |  | Activity [30]: 22%; Activity [32]: 95%; Activity [33]: 113%
CN1[C@@H]2CC[C@H]1C[C@@H](OC(=O)C(CO)c1ccccc1)C2 (stereo partly drawn) |  |  |  |  |  |  |  |  |  |  |  |  |  |  |  |  |  |  |  |  | inhibition [34]: inactive
Cc1cccc(C)c1NCCSC[C@@H]1CCCN2CCCC[C@H]12 | 34 |  | 310 | 129 | 175 | 170 | 57 | 168 | 162 | 160 | 26 | 25 | 24 | 23 | 23 | 60 | 55 | 55 | 55 | 186 | EC50 [35]: 8.42 µM; Activity [36]: 62%; Activity [31]: 37%; Activity [23]: 185 bpm; Activity [24]: 179 bpm; Activity [25]: 158 bpm; Activity [26]: 142 bpm
Cc1cccc(C)c1NC(=O)CSC[C@@H]1CCCN2CCCC[C@H]12 [LUPINYLTHIOACETYLANILIDE] |  |  | 590 |  | 168 | 164 | 55 | 157 | 155 | 150 | 23 | 24 | 24 | 22 | 22 | 60 | 53 | 51 | 52 | 181 | Activity [3]: 30%; Activity [33]: 67%; Activity [37]: 48%; Activity [23]: 175 bpm; Activity [24]: 171 bpm; Activity [25]: 166 bpm; Activity [26]: 156 bpm
Cc1cc(C)c(NC(=O)C[C@@H]2CCCN3CCCC[C@H]23)c(C)c1 | 2 | 10 |  |  |  |  |  |  |  |  |  |  |  |  |  |  |  |  |  |  | Activity [33]: 49%; Activity [37]: 54%
